Assay results published in ChEMBL document CHEMBL1781949, “Veraguamides A-G, cyclic hexadepsipeptides from a dolastatin 16-producing cyanobacterium Symploca cf. hydnoides from Guam” (J Nat Prod, 2011).
Numbered stars: 1 amine (or outer) side, 2 acyl side, 3 side chain; on linkers, the order of the positions; unused ones are H or OH. Square brackets hold non-standard residues; d marks the D form. Peptide text beside a SMILES is read from it. X1 = CC(Cc1ccccc1)C(N[*:1])C(=O)[*:2]; X2 = CC(C)C(N[*:1])C(C)C(=O)[*:2]; dNMeV = CN[C@@H](C(=O)O)C(C)C; dHiv = CC(C)[C@@H](O)C(=O)O; Lac = C[C@H](O)C(=O)O

Columns and labels:
HT-29 = assay: Cytotoxicity against human HT-29 cells after 48 hrs by MTT assay; assay type: functional, cell-based; details: HT-29, 48 h
Summary of the method: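 HT29 colorectal adenocarcinoma cells grown in DMEM with 10% FBS at 37 °C and 5% CO2. Cells seeded at 12,500 per well and treated with a range of concentrations 24 h after seeding. Paclitaxel positive control and DMSO solvent control. 48 h exposure, then MTT read-out. IC50 fitted from duplicate experiments.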

HeLa = assay: Cytotoxicity against human HeLa cells after 48 hrs by MTT assay; assay type: functional, cell-based
Summary of the method: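 HeLa cervical carcinoma cells grown in DMEM with 10% FBS at 37 °C and 5% CO2. Cells seeded at 3,000 per well and dosed at varying concentrations 24 h later. Paclitaxel positive control and DMSO solvent control. Incubated 48 h more before MTT measurement of viability. IC50 fitted from duplicate experiments.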

| SMILES | IC50 (HT-29) [µM] | IC50 (HeLa) [µM] |
| --- | --- | --- |
| CC(=O)O[C@H]1C(=O)[C@@]2(C)[C@H]([C@H](OC(=O)c3ccccc3)[C@]3(O)C[C@H](OC(=O)[C@H](O)[C@@H](NC(=O)c4ccccc4)c4ccccc4)C(C)=C1C3(C)C)[C@]1(OC(C)=O)CO[C@@H]1C[C@@H]2O [PACLITAXEL] | 0.003 | 0.0026 |
| C#CCCC[C@H]1OC(=O)[C@H](C(C)C)N(C)C(=O)[C@@H]2CCCN2C(=O)[C@H](Cc2ccccc2)OC(=O)[C@H](C(C)C)N(C)C(=O)[C@H](C(C)C)NC(=O)[C@H]1C [VERAGUAMIDE F] | – | 49 |
| CC(C)C1NC(=O)[C@@H]2CCCN2C(=O)C(C(C)Cc2ccccc2)NC(=O)[C@@H]2CCCN2C(=O)[C@@H](C(C)C)N(C)C(=O)[C@@H](C(C)C)OC(=O)[C@@H]2CCCN2C(=O)[C@H](C)OC(=O)C1C (stereo partly specified) [DOLASTATIN 16] (cyclo([Lac]P[dHiv][dNMeV]P[X1]P[X2])) | 78 | 58 |
| C#CCCC[C@H]1OC(=O)[C@H](C(C)C)N(C)C(=O)[C@@H]2CCCN2C(=O)[C@H]([C@@H](C)CC)OC(=O)[C@H](C(C)C)N(C)C(=O)[C@H](C(C)C)NC(=O)[C@H]1C [VERAGUAMIDE C] | – | 6.1 |
